The list is not random: actives were taken first. Their share in the collection is about 3.5%.
RGS4 inh: inhibitors of human RGS4; P49798; HEK293 M3R/RGS4 inducible, Fluo-4 calcium flux; hits give high values; triggered by carbachol at its EC20; B-score at 10 µM; 0.45% of 310,000 active;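 active = B-score, a plate-corrected calcium signal, over three deviations above library mean, with baseline fluorescence within five deviations of library mean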;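 note: RGS4 expression induced by doxycycline in cells with stable M3 receptor; B-score is computed from the integrated fluorescence ratio over baseline after carbachol; higher B-score means a larger calcium signal and so more RGS4 inhibition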
Target sequence (P49798 whole entry, looked up): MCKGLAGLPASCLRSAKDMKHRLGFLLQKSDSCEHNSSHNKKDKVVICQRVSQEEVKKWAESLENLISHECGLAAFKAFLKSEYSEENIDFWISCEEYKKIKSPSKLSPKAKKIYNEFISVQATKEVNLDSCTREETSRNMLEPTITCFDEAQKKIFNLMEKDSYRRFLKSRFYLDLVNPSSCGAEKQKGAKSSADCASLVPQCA
MrgX1 allo act: allosterically activates human MrgX1 receptor signaling | 0.63% of 310,000 active | MrgX1-HEK293, Fluo-4 calcium flux, FDSS; hits give high values | B-score at 10 µM | Q96LB2;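 active = plate-corrected calcium response at least 3 library SD above typical, normal starting fluorescence, not activating the receptor alone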;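 note: compound read alongside a low EC10 to EC30 dose of BAM8-22 agonist; peak minus trough fluorescence over baseline measured at the second addition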
Target sequence (Q96LB2 whole entry, looked up): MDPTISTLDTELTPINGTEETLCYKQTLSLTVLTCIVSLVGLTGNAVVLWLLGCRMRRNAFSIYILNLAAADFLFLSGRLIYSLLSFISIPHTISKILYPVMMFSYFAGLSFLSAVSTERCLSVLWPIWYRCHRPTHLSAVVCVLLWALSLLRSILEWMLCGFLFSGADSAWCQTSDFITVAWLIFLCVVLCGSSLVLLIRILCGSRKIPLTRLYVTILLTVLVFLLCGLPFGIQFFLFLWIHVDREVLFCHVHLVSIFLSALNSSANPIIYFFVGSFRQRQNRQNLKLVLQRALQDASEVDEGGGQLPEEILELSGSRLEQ
MrgX1 ag: agonists of human MrgX1 receptor. MrgX1-HEK293 cells, Fluo-4 calcium fluorescence, agonist mode; hits give high values. B-score at 10 µM. Q96LB2. 0.44% of 310,000 active;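 active = calcium response B-score plate-corrected fluorescence ratio at least 3 library SD, with starting fluorescence B-score inside 5 SD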
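times = overnight plating, then 30 min 37 °C plus 30 min room-temperature dye loading | assay system = stable human MrgX1 HEK293 cell line | input = fifteen thousand cells per well | signal = kinetic calcium dye fluorescence, Fluo-4 NW | dosing = compound delivered in addition one of three | read-out = B-scored fluorescence response ratio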
RGS4 act: potentiators or activators of RGS4; HEK293 M3R/inducible RGS4, carbachol calcium flux Fluo4; hits give low values; 0.92% of 310,000 active; B-score at 10 µM; AID 463111;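 active = B-score of the integrated calcium signal more than 4 SD below the library mean, with starting fluorescence not abnormally high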;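 note: negative B-score means reduced calcium response which marks RGS4 activation or potentiation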
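Material: M3R-expressing HEK293 line, RGS4 induced by doxycycline | Schedule: Overnight RGS4 induction, 30 min dye load 37 °C, 20 min compound RT | Measured by: Fluo4 fluorescence kinetic imaging of calcium | Read-out: Integrated calcium ratio converted to B score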
MrgX1 antag: antagonists of human MrgX1 receptor. Q96LB2. MRGX1-HEK293 calcium flux, Fluo-4, BAM8-22 antagonism; hits give low values. B-score at 10 µM. 1.3% of 310,000 active. AID 588676;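 active = calcium-response B-score plate-corrected more than 3 library SD below zero, starting fluorescence within 5 deviations, no agonist response on first addition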;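 note: peak minus trough fluorescence over baseline after final BAM8-22 challenge near maximal dose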
Active calls of the source: *.

`CCOC(=O)C(=Cc1c[nH]c2ccc(S(=O)(=O)N(C)C)cc12)C(=O)OCC` gave RGS4 inh inactive, MrgX1 allo act 6.7*, MrgX1 ag inactive, RGS4 act inactive and MrgX1 antag inactive.
`COc1ccc(/C=C(/C(=O)c2ccc(Cl)cc2Cl)n2cncn2)cc1` gave RGS4 inh inactive, MrgX1 allo act inactive, MrgX1 ag 35*, RGS4 act inactive and MrgX1 antag inactive.
For COc1ccc(OC)c(S(=O)(=O)NNC(=S)Nc2ccc3c(c2)OCO3)c1 the results were RGS4 inh inactive, MrgX1 allo act inactive, MrgX1 ag inactive, RGS4 act inactive and MrgX1 antag inactive.
`Cc1cc(OC(=O)c2ccccc2[N+](=O)[O-])c([N+](=O)[O-])c(=O)[nH]1` gave RGS4 inh inactive, MrgX1 allo act inactive, MrgX1 ag inactive, RGS4 act inactive and MrgX1 antag inactive.
COc1ccccc1C(=O)NCCC(=O)N1CCCCC1 was read as RGS4 inh inactive, MrgX1 allo act inactive, MrgX1 ag inactive, RGS4 act inactive and MrgX1 antag inactive.
Screening COc1ccc([N+](=O)[O-])cc1NC(=O)CSc1nc(C)c(C)c(C)n1 returned RGS4 inh inactive, MrgX1 allo act inactive, MrgX1 ag inactive, RGS4 act inactive and MrgX1 antag -4.5*.
O=C(N[C@@H](Cc1ccccc1)C(=O)OCc1ccccc1)c1nc[nH]c1C(=O)NCc1ccccc1 was read as RGS4 inh inactive, MrgX1 allo act inactive, MrgX1 ag inactive, RGS4 act inactive and MrgX1 antag inactive.
CCC(NC(=O)CCl)c1ccc(C)cc1 (configuration not stated) was read as RGS4 inh inactive, MrgX1 allo act inactive, MrgX1 ag inactive, RGS4 act inactive and MrgX1 antag inactive.
For NS(=O)(=O)c1cc(C(=O)NC2CCSc3ccccc32)ccc1Cl (configuration not stated) the results were RGS4 inh inactive, MrgX1 allo act inactive, MrgX1 ag 62*, RGS4 act inactive and MrgX1 antag inactive.
Screening Cc1ncc(CO)c2c1Oc1nc(-c3ccccc3)nc(SCC(=O)N(C)c3ccccc3)c1C2 returned RGS4 inh inactive, MrgX1 allo act 10*, MrgX1 ag inactive, RGS4 act -8.1* and MrgX1 antag inactive.
CCOc1cccc2sc(N(CCCN(C)C)C(=O)c3ccc(S(=O)(=O)N(CC)Cc4ccccc4)cc3)nc12 was read as RGS4 inh inactive, MrgX1 allo act inactive, MrgX1 ag inactive, RGS4 act -7.7* and MrgX1 antag inactive.
`CC1=C(C#N)C(c2ccoc2)C(C(=O)OCc2ccccc2)=C(N)S1` (configuration not stated) gave RGS4 inh inactive, MrgX1 allo act inactive, MrgX1 ag inactive, RGS4 act inactive and MrgX1 antag inactive.
For Cc1ccc2cc(CN(C(=O)c3ccco3)c3cccc(C)c3C)c(=O)[nH]c2c1 the results were RGS4 inh inactive, MrgX1 allo act inactive, MrgX1 ag inactive, RGS4 act inactive and MrgX1 antag inactive.
`CC(C)C(=O)NC(=S)Nc1ccc(S(=O)(=O)N(C)Cc2ccccc2)cc1` gave RGS4 inh inactive, MrgX1 allo act inactive, MrgX1 ag inactive, RGS4 act -7* and MrgX1 antag inactive.
O=C(Nc1ccc(Oc2ccc(NC(=O)C3CCCO3)cc2)cc1)C1CCCO1 (configuration not stated) was read as RGS4 inh inactive, MrgX1 allo act inactive, MrgX1 ag inactive, RGS4 act inactive and MrgX1 antag inactive.
For COc1ccc(-c2csc(NC(=O)CSCC(=O)Nc3cc(C)on3)n2)cc1OC the results were RGS4 inh inactive, MrgX1 allo act inactive, MrgX1 ag 29*, RGS4 act inactive and MrgX1 antag inactive.
`Cc1cccc([C@@H]2[C@@H]3C(=O)N(Cc4ccccc4)C(=O)[C@@H]3[C@]3(Cc4ccc(Cl)cc4)C(=O)N(c4ccccc4)C(=O)N23)c1` gave RGS4 inh inactive, MrgX1 allo act inactive, MrgX1 ag inactive, RGS4 act inactive and MrgX1 antag -6.6*.
`COc1ccc2cc(C(=O)Nc3ccc(O)cc3)sc(=O)c2c1OC` gave RGS4 inh inactive, MrgX1 allo act inactive, MrgX1 ag inactive, RGS4 act inactive and MrgX1 antag inactive.
COC(OC)c1ccnc(-c2ccc(OC(C)=O)cc2)n1 was read as RGS4 inh inactive, MrgX1 allo act inactive, MrgX1 ag inactive, RGS4 act inactive and MrgX1 antag inactive.
Screening CCC1CCCCN1CCCNC(=O)c1ccc2c(c1)N(Cc1ccc(F)cc1)C(=O)c1ccccc1S2=O (configuration not stated) returned RGS4 inh inactive, MrgX1 allo act inactive, MrgX1 ag inactive, RGS4 act -8.4* and MrgX1 antag inactive.
For CN1CCN(C(=O)c2ccc(N(Cc3ccccc3Cl)S(C)(=O)=O)cc2)CC1 the results were RGS4 inh inactive, MrgX1 allo act inactive, MrgX1 ag inactive, RGS4 act inactive and MrgX1 antag inactive.
COn1c(-c2ccccc2)c(C=O)c2ccccc21 was read as RGS4 inh inactive, MrgX1 allo act 19*, MrgX1 ag inactive, RGS4 act inactive and MrgX1 antag inactive.
Screening CC1Cc2ccccc2N1C(=O)CSCC(=O)O (configuration not stated) returned RGS4 inh inactive, MrgX1 allo act inactive, MrgX1 ag inactive, RGS4 act inactive and MrgX1 antag inactive.
For CCN(Cc1ccccc1)C(=O)c1cc(-c2ccc(OC)c(OC)c2)nc2ccccc12 the results were RGS4 inh inactive, MrgX1 allo act inactive, MrgX1 ag inactive, RGS4 act -9.2* and MrgX1 antag inactive.
CC1CCCN(S(=O)(=O)c2cc(Cl)ccc2Cl)C1 (configuration not stated) was read as RGS4 inh inactive, MrgX1 allo act inactive, MrgX1 ag inactive, RGS4 act inactive and MrgX1 antag inactive.
`Cc1ccc(C)c(OCC(=O)Nc2nc3ccc([N+](=O)[O-])cc3s2)c1` gave RGS4 inh inactive, MrgX1 allo act inactive, MrgX1 ag inactive, RGS4 act inactive and MrgX1 antag -7.2*.
For CC(=O)c1ccc(N=C2C(=O)Nc3ccccc32)cc1 the results were RGS4 inh inactive, MrgX1 allo act inactive, MrgX1 ag 29*, RGS4 act inactive and MrgX1 antag inactive.
For c1csc(Cn2c(-c3cccs3)nc3ccccc32)c1 the results were RGS4 inh inactive, MrgX1 allo act inactive, MrgX1 ag inactive, RGS4 act inactive and MrgX1 antag inactive.
Screening CCOc1ccc(OCc2ccc(C(=O)N3CCCC3)o2)cc1 returned RGS4 inh inactive, MrgX1 allo act inactive, MrgX1 ag inactive, RGS4 act inactive and MrgX1 antag inactive.
